In assay [1] the target is Integrin alpha-V/beta-3 (Homo sapiens, UniProt P05106+P06756). Description: Inhibition of vitronectin binding to human alphaVbeta3 integrin after 1 hr by ELISA. Format: protein-complex assay. A digest of the protocol:
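Plates coated overnight at 4 °C with vitronectin 1.0 μg/mL in carbonate buffer pH 9.6, blocked 1 h with TSB (Ca2+, Mg2+, Mn2+, 1% BSA). Soluble human αvβ3 (final 1.0 μg/mL) with inhibitor (final 0.128–400 nM) 1 h at room temperature; detection by anti-CD51/61 then peroxidase secondary, absorbance 405 nm. Duplicates; IC50 from curve inflection point; internal standard per plate.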
A general note: ELISA stands for enzyme-linked immunosorbent assay.

The target of assay [2] is T1, Protein Mdm4 (Homo sapiens, UniProt O15151).
T1 sequence (O15151 whole entry): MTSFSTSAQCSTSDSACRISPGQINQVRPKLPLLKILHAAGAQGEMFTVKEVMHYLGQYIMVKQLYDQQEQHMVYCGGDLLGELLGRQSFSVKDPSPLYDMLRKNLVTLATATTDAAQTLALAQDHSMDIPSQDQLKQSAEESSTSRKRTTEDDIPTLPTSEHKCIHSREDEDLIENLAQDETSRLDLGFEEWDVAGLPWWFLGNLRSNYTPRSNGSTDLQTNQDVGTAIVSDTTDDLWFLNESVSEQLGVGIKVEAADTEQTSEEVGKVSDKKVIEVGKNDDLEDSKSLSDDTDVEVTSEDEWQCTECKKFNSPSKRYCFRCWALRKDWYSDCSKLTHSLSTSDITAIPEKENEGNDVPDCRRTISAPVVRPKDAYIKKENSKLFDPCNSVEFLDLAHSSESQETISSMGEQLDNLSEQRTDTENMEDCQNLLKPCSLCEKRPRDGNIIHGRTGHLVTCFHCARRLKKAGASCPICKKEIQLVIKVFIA
The assay can be described thus: Displacement of p53 from MDM4 in human SHSY-5Y cells incubated for 10 mins by sandwich ELISA method. Format: cell-based.

The target in assay [3] is Integrin alpha-5/beta-1 (Homo sapiens, UniProt P05556+P08648). The assay can be described thus: Inhibition of fibronectin binding to soluble alpha5beta1 integrin (unknown origin) after 1 hr by ELISA. The class given is protein-complex assay.
Assay [4] addresses E3 ubiquitin-protein ligase Mdm2 (Homo sapiens, UniProt Q00987). The assay can be described thus: Displacement of p53 from MDM2 in human U87MG cells incubated for 10 mins by sandwich ELISA method. Format: cell-based.
In assay [5] the test system is U-87 MG. Description: Anti-invasive activity in human U87MG cells at 10 uM after 24 hrs by transwell assay. Format: functional. The method, boiled down: (§1)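 U87MG cells suspended in serum-free medium (60,000 cells), treated at 10 μM (each agent at 10 μM when combined), placed in upper chamber of Matrigel-coated (0.32 mg/mL) transwell; lower chamber RPMI with 10% FBS. Invasion 24 h at 37 °C; cells on lower membrane surface fixed with p-formaldehyde, crystal violet stained, counted in five random fields per filter. Mean ± SEM vs DMSO control.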

For assay [6], the system named is U-87 MG. Description: Antiproliferative activity against human U87MG cells at 100 nM after 72 hrs by MTS assay. Format: functional, cell-based. Conditions: U-87MG ATCC. A digest of the protocol:
(§2)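 Cells seeded ~5000 cells/cm2, after 24 h medium replaced with compound in DMSO (DMSO 1% v/v in controls), alone or in combination at 100 nM each, or concentration series (U87MG 1–100 nM). 72 h exposure; proliferation read by MTS, expressed as % of DMSO control (mean ± SEM, N = 3); IC50 from sigmoid dose–response fit.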
On the technique in general: Formazan colour is commonly taken as a measure of viable cells.

Assay [7] relates to U-87 MG. The assay can be described thus: Antiproliferative activity against human U87MG cells at 100 nM after 72 hrs in presence of alphaVbeta3 inhibitor cilengitide by MTS assay. Format: functional, cell-based. Conditions: U-87MG ATCC. The method, boiled down:
as §2

Assay [8] deals with U-87 MG. Description: Antiproliferative activity against human U87MG cells at 100 nM after 72 hrs in presence of alphaVbeta3 inhibitor cilengitide and MDM4 inhibitor SJ-1722550 by MTS assay. Conditions: U-87MG ATCC. The class given is functional, cell-based. The method, boiled down:
as §2

The test system of assay [9] is U-87 MG. The assay can be described thus: Anti-invasive activity in human U87MG cells at 10 uM after 24 hrs in presence of MDM4 inhibitor SJ-1722550 and alphaVbeta3 inhibitor cilengitide by transwell assay. The class given is functional, cell-based. Conditions: U-87MG ATCC. The method, boiled down:
as §1

In assay [10] the test system is T98G. The assay can be described thus: Antiproliferative activity against human T98G cells harboring p53 mutant at nanomolar concentration after 72 hrs by MTS assay. Format: functional, cell-based. A digest of the protocol: as §2
For assay [11], the system named is T98G. The assay can be described thus: Antiproliferative activity against human T98G cells harboring p53 mutant at micromolar concentration after 72 hrs by MTS assay. Format: functional, cell-based. The method, boiled down:
as §2

For assay [12], the species on record is Homo sapiens. Particulars: 100 nM.
For assay [13], the species on record is Homo sapiens. Conditions: 100 nM. The source holds these as a separate data set.
For assay [14], the species on record is Homo sapiens. Conditions: 100 nM. This is another data set of the same source.
Assay [15] is filed under the species Homo sapiens. Conditions: 100 nM. The source holds these as a separate data set.
The species named for assay [16] is Homo sapiens. Conditions: 100 nM. This is another data set of the same source.
For assay [17], the system named is U-87 MG. Description: Antiproliferative activity against human U87MG cells after 72 hrs by MTS assay.

The structures appear in SMILES notation. Activity calls are given as the source filed them. The rule behind the calls is not given here. Bounds are passed on as bounds.

A word on the IC50: it is the concentration that inhibits the measured activity by half.

Chain of Integrin alpha-5/beta-1 (P05556 21-798 limits assumed): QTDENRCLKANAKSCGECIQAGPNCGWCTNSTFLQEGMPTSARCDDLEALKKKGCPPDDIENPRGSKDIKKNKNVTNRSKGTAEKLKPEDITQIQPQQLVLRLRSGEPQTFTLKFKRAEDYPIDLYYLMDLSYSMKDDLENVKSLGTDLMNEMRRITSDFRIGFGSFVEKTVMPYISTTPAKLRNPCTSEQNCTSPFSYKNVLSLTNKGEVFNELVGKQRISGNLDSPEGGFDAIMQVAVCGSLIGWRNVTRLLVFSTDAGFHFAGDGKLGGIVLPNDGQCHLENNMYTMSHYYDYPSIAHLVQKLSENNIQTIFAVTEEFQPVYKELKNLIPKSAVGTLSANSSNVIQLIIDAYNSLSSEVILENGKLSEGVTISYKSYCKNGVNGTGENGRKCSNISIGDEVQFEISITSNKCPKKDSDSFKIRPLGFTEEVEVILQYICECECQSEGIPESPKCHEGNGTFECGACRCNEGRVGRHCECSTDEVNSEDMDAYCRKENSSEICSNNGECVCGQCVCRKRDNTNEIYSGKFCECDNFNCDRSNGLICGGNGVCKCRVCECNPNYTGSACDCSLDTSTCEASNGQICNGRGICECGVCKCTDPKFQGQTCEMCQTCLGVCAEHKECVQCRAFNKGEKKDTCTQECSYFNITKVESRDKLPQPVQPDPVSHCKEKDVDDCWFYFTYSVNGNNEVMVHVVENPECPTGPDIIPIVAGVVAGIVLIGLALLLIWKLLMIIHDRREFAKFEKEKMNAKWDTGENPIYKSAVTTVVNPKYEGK
Chain of Integrin alpha-5/beta-1 (P08648 42-894 limits assumed): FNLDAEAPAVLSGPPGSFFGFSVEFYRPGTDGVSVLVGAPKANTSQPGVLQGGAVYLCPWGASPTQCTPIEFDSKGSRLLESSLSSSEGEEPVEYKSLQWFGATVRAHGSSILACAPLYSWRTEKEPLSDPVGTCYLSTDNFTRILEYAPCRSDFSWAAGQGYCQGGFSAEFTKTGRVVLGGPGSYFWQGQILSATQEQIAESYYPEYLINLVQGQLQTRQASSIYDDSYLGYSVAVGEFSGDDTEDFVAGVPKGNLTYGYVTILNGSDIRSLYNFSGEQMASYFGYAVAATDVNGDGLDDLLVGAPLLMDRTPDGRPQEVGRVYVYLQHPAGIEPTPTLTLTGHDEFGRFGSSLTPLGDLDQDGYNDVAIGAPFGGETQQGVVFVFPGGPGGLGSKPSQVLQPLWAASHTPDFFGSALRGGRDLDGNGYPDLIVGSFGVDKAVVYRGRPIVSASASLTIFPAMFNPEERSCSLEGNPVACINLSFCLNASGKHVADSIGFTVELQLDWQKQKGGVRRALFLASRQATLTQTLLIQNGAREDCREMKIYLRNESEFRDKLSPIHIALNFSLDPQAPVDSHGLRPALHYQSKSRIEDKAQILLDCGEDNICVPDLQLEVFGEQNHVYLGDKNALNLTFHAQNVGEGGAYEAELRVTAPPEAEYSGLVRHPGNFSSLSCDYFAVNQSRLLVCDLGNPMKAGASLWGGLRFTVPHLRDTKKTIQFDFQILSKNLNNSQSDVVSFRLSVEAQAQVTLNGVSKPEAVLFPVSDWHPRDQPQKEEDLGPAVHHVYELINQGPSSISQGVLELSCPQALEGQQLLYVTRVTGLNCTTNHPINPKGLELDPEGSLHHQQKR
Chain of Integrin alpha-5/beta-1 (P08648 895-1049 limits assumed): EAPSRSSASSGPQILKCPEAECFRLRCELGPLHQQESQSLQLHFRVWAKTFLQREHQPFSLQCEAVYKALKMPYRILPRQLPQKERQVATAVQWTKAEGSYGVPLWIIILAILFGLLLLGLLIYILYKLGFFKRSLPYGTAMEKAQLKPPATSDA
Chain of Integrin alpha-V/beta-3 (P05106 27-788 limits assumed): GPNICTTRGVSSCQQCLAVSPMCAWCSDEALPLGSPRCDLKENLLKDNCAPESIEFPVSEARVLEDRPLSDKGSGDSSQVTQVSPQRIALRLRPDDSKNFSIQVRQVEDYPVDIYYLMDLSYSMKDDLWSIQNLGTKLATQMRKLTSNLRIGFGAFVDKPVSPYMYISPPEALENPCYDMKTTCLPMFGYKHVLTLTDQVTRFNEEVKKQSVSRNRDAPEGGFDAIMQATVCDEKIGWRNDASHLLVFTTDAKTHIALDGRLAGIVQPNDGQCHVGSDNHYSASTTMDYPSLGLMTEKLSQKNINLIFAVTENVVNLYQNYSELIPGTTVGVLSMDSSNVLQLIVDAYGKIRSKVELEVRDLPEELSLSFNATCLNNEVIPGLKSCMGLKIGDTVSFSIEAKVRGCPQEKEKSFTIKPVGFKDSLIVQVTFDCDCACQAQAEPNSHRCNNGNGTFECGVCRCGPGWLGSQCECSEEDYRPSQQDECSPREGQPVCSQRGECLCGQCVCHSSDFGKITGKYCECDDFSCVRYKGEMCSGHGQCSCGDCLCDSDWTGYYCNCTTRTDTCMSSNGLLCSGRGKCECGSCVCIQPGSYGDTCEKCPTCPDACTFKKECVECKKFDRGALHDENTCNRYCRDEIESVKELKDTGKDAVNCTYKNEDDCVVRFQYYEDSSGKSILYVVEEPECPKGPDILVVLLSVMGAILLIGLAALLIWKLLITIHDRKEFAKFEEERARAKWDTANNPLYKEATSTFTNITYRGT
Chain of Integrin alpha-V/beta-3 (P06756 31-889 limits assumed): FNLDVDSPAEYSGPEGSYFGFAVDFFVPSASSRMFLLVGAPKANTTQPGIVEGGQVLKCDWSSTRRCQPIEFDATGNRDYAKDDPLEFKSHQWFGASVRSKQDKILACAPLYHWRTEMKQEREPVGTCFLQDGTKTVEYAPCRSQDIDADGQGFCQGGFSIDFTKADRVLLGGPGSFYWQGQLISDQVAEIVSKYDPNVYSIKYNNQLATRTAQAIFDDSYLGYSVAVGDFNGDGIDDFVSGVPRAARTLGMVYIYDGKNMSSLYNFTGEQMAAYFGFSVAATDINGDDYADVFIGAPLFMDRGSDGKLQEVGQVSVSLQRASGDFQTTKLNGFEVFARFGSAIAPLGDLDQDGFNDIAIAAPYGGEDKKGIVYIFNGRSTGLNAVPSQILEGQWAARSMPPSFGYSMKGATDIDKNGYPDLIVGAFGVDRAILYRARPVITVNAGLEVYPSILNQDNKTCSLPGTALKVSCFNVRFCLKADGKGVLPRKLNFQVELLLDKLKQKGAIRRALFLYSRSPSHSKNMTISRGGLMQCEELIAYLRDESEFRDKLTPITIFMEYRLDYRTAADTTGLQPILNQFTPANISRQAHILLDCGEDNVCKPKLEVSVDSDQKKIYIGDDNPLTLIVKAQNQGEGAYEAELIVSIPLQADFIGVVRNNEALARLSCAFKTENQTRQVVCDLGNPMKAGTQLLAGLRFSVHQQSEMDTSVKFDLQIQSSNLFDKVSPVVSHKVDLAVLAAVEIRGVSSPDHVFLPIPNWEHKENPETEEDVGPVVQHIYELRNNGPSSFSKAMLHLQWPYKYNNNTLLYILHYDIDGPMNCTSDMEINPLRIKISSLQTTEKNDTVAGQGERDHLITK
Chain of Integrin alpha-V/beta-3 (P06756 891-1048 limits assumed): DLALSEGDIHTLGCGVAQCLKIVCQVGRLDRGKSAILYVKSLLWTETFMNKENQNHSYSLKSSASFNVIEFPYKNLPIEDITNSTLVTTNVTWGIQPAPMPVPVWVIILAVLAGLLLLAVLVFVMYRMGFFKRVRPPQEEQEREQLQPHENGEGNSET
Chain of E3 ubiquitin-protein ligase Mdm2 (Q00987 whole entry): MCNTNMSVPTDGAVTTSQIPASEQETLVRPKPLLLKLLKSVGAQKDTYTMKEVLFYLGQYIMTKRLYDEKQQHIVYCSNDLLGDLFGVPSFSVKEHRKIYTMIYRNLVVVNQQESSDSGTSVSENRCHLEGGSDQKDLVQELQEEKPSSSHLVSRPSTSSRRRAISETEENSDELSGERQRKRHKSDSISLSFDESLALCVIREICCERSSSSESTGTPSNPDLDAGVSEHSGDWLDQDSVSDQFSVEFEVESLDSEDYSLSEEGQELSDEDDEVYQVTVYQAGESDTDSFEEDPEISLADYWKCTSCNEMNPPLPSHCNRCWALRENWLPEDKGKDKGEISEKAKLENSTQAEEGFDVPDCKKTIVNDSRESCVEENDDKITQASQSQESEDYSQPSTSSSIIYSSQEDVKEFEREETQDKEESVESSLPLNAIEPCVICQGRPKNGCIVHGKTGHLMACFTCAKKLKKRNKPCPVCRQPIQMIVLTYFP

With `N=C(N)Nc1cccc(C(=O)NCC(=O)N[C@@H](CC(=O)O)C(=O)NCc2cccc(-c3ccccc3)c2)c1`, the half-inhibitory concentration (IC50) was 0.0012 µM in [1], more than 1 µM in assay [2] and 0.018 µM in [3].
For `N=C(N)Nc1cccc(C(=O)NCC(=O)N[C@@H](CC(=O)O)C(=O)NCCc2c[nH]c3ccccc23)c1`, the IC50 in [1] is 0.004 µM; in [2], more than 1 µM; in assay [3], 0.036 µM.
As to `N=C(N)Nc1cccc(C(=O)NCC(=O)N[C@@H](CC(=O)O)C(=O)NCc2ccccc2)c1`, the concentration for half-maximal inhibition (IC50) is 0.00079 µM in [1], more than 1 µM in assay [4] and 0.031 µM in assay [3].
As to `COc1ccc(C2=N[C@H](c3ccc(Cl)cc3)[C@H](c3ccc(Cl)cc3)N2C(=O)N2CCNC(=O)C2)c(OC(C)C)c1`, the outcome in assay [5] (U-87MG ATCC) and in assay [6] was inactive. Also, the outcome in assay [7], in [8] and in [9] was Active.
In the case of `N=C(N)Nc1cccc(C(=O)NCC(=O)N[C@@H](CC(=O)O)C(=O)NCCc2ccc3ccccc3c2)c1`, the figures for the IC50 in [1] and in assay [3] were 0.0022 µM and 0.076 µM, respectively.
For `N=C(N)Nc1cccc(C(=O)NCC(=O)N[C@@H](CC(=O)O)C(=O)NCc2ccc(Cl)cc2)c1` the same measures were 0.0013 µM and 0.048 µM.
Taken in the same sequence, the figures for `C[C@@H](NC(=O)[C@H](CC(=O)O)NC(=O)CNC(=O)c1cccc(NC(=N)N)c1)c1ccccc1` were 0.0016 µM and 0.045 µM.
Consider `N=C(N)Nc1cccc(C(=O)NCC(=O)N[C@@H](CC(=O)O)C(=O)NC(c2ccccc2)c2ccccc2)c1`, for which, in [5], the Activity was determined as 80%. Further, the IC50 was determined as 0.0014 µM in [1], 0.022 µM in assay [3] and 0.116 µM in assay [17]. For the same compound, the outcome in assay [10] was inactive. Besides, the result in assay [11] was Active. The inhibition entry in assay [12], in [13], in assay [14] and in assay [15] was “Active” throughout. Further, the inhibition result in assay [16] is “inactive”.
In the case of `N=C(N)Nc1cccc(C(=O)NCC(=O)N[C@@H](CC(=O)O)C(=O)NCc2ccc(-c3ccccc3)cc2)c1`, the results for the IC50 in assay [1], in assay [2] and in [3] were 0.0017 µM, more than 1 µM and 0.041 µM, respectively.

The values are drawn from ChEMBL document CHEMBL4138308, “Simultaneous Targeting of RGD-Integrins and Dual Murine Double Minute Proteins in Glioblastoma Multiforme” (J Med Chem, 2018).
